697 NFkB inh = lowers PMA/ionomycin-induced NF-kB signal in 697 B cells. 697 B-cell NF-kB luciferase reporter, 16 h. inhibition, % at 4 µM. actives 0.33% (n = 330,000); in the data active = inhibition above about 35%
CHOP inh = inhibitors of CHOP induction in ER stress response; CHO-K1 CHOP-promoter luciferase, tunicamycin-induced, 15-18 h; inhibition, % at 10 µM; actives 3.8% (n = 220,000); AID 2732;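 active = compounds that reduced the stress-induced luciferase reporter signal by more than about 70% of percent inhibition, limit read from the data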;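 note: 0% = tunicamycin plus vehicle and 100% = wells without tunicamycin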
UPR CHOP act = activators of apoptotic arm of unfolded protein response (CHOP); CHO-CHOP luciferase reporter, UPR activation, luminescence; percent of tunicamycin response over DMSO baseline; activation, % at 10 µM; actives 0.34% (n = 330,000); AID 449763;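 active = at 10 µM dose, activation of 40% or more, normalized to positive control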;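 note: 100% = tunicamycin at 10 µg/mL and 0% = DMSO alone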
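Assay system: CHO cells with stable CHOP pathway luciferase reporter; Buffer or medium: F12 plus 10% serum; Times: 16-18 h cell attachment, then 6 h compound exposure, 37 °C; Signal: luciferase luminescence; Read-out basis: percent activation relative to tunicamycin control; Control set: tunicamycin high control, DMSO low control.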
XBP1 UPR activ = adaptive UPR (XBP1) activation; CHO-XBP1 luciferase reporter, IRE1-XBP1 UPR activation, luminescence; percent of tunicamycin response, DMSO as zero; activation, % at 20 µM; actives 0.33% (n = 330,000);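 active = versus positive control, 20 µM dose yields 30% or more activation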;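 note: 100% = tunicamycin at 10 µg/mL and 0% = DMSO only wells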
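Material – CHO cell line with stable XBP1 luciferase reporter · Buffer or medium – F12 plus 10% FBS · Compound – single point, 20 µM final compound, 1% DMSO · Schedule – 16-18 h cell attachment at 37 °C, then 6 h compound exposure · Signal – Steady-Glo luminescence read · Benchmarks – high control tunicamycin 10 µg/mL final, low control DMSO vehicle only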
Jurkat NFkB inh = inhibitors of the PMA/ionomycin-induced NF-kB reporter in Jurkat cells; PMA/ionomycin-induced NF-kB luciferase reporter, luminescence; inhibition, % at 4 µM; actives 0.53% (n = 330,000); AID 435003; in the data active = inhibition above about 50%
Active calls of the source: *; . = not tested or not shown. This is one part of a sample in which hits are shown more often than they occur.

SMILES	697 NFkB inh	CHOP inh	UPR CHOP act	XBP1 UPR activ	Jurkat NFkB inh
CCCCOC(=O)CSc1nnc(-c2ccc(Cl)cc2Cl)o1	2	71*	-1	-4	-17
CCn1c(=O)cc(OCC(=O)NCc2ccco2)c2ccccc21	7	15	0	1	10
O=C(COc1ccc(-c2ccccc2)cc1)N/N=C/c1ccccc1Br	-15	-29	-2	0	-6
COC(=O)c1sccc1NC(=O)Nc1cccc(Cl)c1Cl	5	84*	0	3	-8
Cc1ccccc1N/N=C/c1c(C)nc2ccccn12	8	.	0	1	-3
CCOC(=O)c1cc(CC)sc1NC(=O)Cc1ccsc1	-29	75*	-2	-3	5
CCCCSc1nnc(CNC(=O)C23CC4CC(CC(C4)C2)C3)n1Cc1ccccc1	-44	85*	-1	2	-7
COc1ccc(-c2c(C(F)(F)F)oc3cc(OCC(=O)Nc4ccccc4C(F)(F)F)ccc3c2=O)cc1OC	.	91*	.	.	.
CCOC(=O)c1sc(NC(=O)c2cc(-c3ccc(C)cc3)nc3ccccc23)c(C#N)c1C	-17	61	-3	0	0
O=C(Nc1ccc(S(=O)(=O)N2CCOCC2)cc1)c1cccs1	-8	14	2	-2	7
O=C(CSc1nc2cc3ccccc3cc2[nH]1)Nc1ccc(F)cc1	17	81*	2	4	-21
COc1cccc(C(=O)Oc2ccccc2/C=C\C(=O)c2cc3ccccc3o2)c1	.	44	.	.	.
CCCCNC1=CC(=O)C(=O)c2ccccc21	14	25	2	-2	-3
CCOC(=O)N1CCC(N2CCCC(C(=O)c3cccc(OC)c3)C2)CC1 (centres undefined)	11	10	-1	0	-10
O=C(NCc1ccco1)/C(=C/c1cccnc1)NC(=O)c1ccco1	10	40	-2	2	-4
Cc1ccnc2c1ccc1ccccc12	9	.	1	-3	-2
Cc1ccc(-c2nc3ccccc3o2)cc1NC(=S)NC(=O)c1cccs1	-80	82*	2	5	-55
Clc1ccc(-n2nnnc2-c2ccccc2)cc1	5	-10	0	-1	-3
CCCCOc1ccc(Nc2cc(Cl)ccc2C(=O)O)cn1	-13	9	0	-4	6
COc1cnc(-c2ccccc2)nc1Oc1cccc(C)c1C	-8	78*	-2	-2	18
CCOC(=O)Cc1c(C)nc2c(-c3ccccc3)cnn2c1C	-23	6	1	-1	-20
Cc1c(OCC(=O)N[C@@H](Cc2ccccc2)C(=O)O)ccc2c1oc(=O)c1ccccc12	5	.	2	-2	13
Cc1cc(NC(=O)CSc2nnc(NCc3ccccc3)s2)no1	10	10	-1	0	7
Cc1occc1C(=O)Nc1cccc(C(F)(F)F)c1	-7	48	0	0	-7
CCCCN(CCCC)c1nc2ccccc2nc1NS(=O)(=O)c1ccc(NC(C)=O)cc1	-10	88*	-1	-2	-14
SMILES	697 NFkB inh	CHOP inh	UPR CHOP act	XBP1 UPR activ	Jurkat NFkB inh
Cc1ccc(NC(=O)CSCC(=O)Nc2ccccc2C(=O)NC2CC2)cc1	3	.	-3	-2	6
O=C(N/N=C/c1cc(Cl)cc(Cl)c1O)c1ccncc1	-65	75*	-3	0	0
C=CCc1c(OC)ccc2c1c(S(=O)(=O)c1ccc(C)cc1)cn2COC	-10	.	1	-2	-1
N#Cc1cc2c(nc1SC1CC(=O)N(c3ccccc3)C1=O)CCC2 (centres undefined)	.	84*	.	.	.
CCCCn1c(N)c(N(CC)C(=O)CCNC(=O)NC23CC4CC(CC(C4)C2)C3)c(=O)[nH]c1=O	12	.	-1	-8	3
S=C(NCCSCc1ccc(Cl)cc1)Nc1ccccc1	6	80*	-1	-1	-6
Cc1cccc(CSCCNC(=S)Nc2ccccc2)c1	18	-6	3	-3	8
Cc1cc(C)n(-c2ccc(C(=O)Nc3ccc(C)c(S(=O)(=O)N4CCOCC4)c3)cc2)n1	-38	31	0	3	25
CN1/C(=C\C(=O)Nc2cccnc2)c2ccccc2CC1(C)C	11	-2	4	-2	13
Cc1ccc(C)c(N2CCN(C(=O)c3ccc(NS(=O)(=O)c4c(C)noc4C)cc3)CC2)c1	-25	72*	-1	-3	3
CCc1ccc(NC(=S)N2CCN(c3cccc(OC)c3)CC2)cc1	-1	72*	0	-2	-7
CCc1c(O)c(/C(C)=N\O)c(=O)n(-c2ccccc2)c1-c1ccccc1	10	5	2	-1	8
Cc1cc(C)nc(-n2nc(C)cc2NC(=O)c2cccc(S(=O)(=O)N3CCCCC3)c2)n1	.	107*	.	.	.
COc1ccc(-c2nc(C(=O)NCC3CCCO3)cc3c2[nH]c2ccccc23)cc1 (centres undefined)	23	.	6	4	0
C/C(=N\NC(=O)Nc1ccccc1)c1ccc2ccccc2c1	9	80*	-3	0	6
CCOC(=O)c1c(NC(=S)NC)sc2c1CC(C)(C)SC2	6	95*	-1	-3	-3
CCN(CC)S(=O)(=O)c1cc(OC)ccc1N=Nc1ccc(O)c2ncccc12	8	.	1	1	16
COc1ccccc1Nc1nc(N)nc(CN2CCN(Cc3ccccc3)CC2)n1	-18	51	-3	0	-10
COc1ccc(N2C(=O)CSC23CCC(C(C)(C)C)CC3)cc1 (centres undefined)	10	79*	2	4	18
CCN(CC)c1c(-c2ccccc2)c2cc(C)ccc2[nH]c1=O	-6	95*	2	0	10
N#C/C(=C\Nc1ccc2c(c1)OCCO2)c1nc2ccccc2[nH]1	-53	74*	3	7	-16
CCOC(=O)c1c(NC(=O)COC)sc2c1CCCC2	-7	86*	0	-1	-20
CCCN(CCC)S(=O)(=O)c1ccc(C(=O)Nc2nc3c(s2)CCc2ccccc2-3)cc1	-64	78*	16	14	13
Cc1ccc(NC(=O)CSc2nnc(-c3cccs3)o2)cc1S(=O)(=O)N1CCCCC1	1	9	-1	-1	2
S=C(Nc1ccc(Cl)cc1)NC1CCCCC1	-16	13	0	5	-24
Oc1ccc(Cl)cc1C1=NNC(c2cc(Br)cc3c2OCOC3)C1 (centres undefined)	8	79*	0	3	18
CCN=c1scc(-c2ccc(F)cc2)n1/N=C/c1ccccn1	-167	5	3	10	-92
COc1ccc(N2CCN(C(=O)c3ccc4c(c3)[nH]c(=S)n3c5ccccc5nc43)CC2)cc1	15	73*	1	-2	1
